Test results published in ChEMBL document CHEMBL4513216, “Probing the Open Global Health Chemical Diversity Library for Multistage-Active Starting Points for Next-Generation Antimalarials” (ACS Infect Dis, 2020).

assay: Toxicity liver stage against HepG2, at 10uM; assay type: cell-based; set-up: test concentration 10 uM, cell line HepG2-A16-CD81EGFP; details: human, HepG2-A16-CD81EGFP cells; read-out: INHIBITION
Procedure, shortened: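 Uninfected HepG2-A16-CD81EGFP cells, 3 × 10^3 per well, 1536-well, plated on prespotted compound at 10 μM final, parasite-free screening media added to match infected plates; puromycin 10 μM positive, DMSO 0.5% negative; run in parallel with 48 h PbLuc assay at 37 °C, 5% CO2; viability by CellTiter-Glo luminescence, normalized to controls.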

Compared with CN1CCC(c2nc3ccc(-c4cccc(F)c4)cn3n2)CC1, CC1CCCN(Cc2coc(-c3cccc(F)c3)n2)C1 (stereo unspecified) is lower in cytotoxicity at 10 µM: 10.4% for the first, -16.7% for the second.

First: CNC(=O)CN1CCC(OCc2ccc(Cl)c(Cl)c2)CC1
Second: CCCOc1ccc(C(=O)N2C[C@@H](CN3CCCC3)[C@@H](CO)C2)cc1Cl
The cytotoxicity at 10 µM of the first is lower: -14.4% for the first, -5.84% for the second.

Compared with CCN1CCC(NC(=O)CN2CCCC(NS(C)(=O)=O)C2)CC1 (stereo unspecified), CS(=O)(=O)NC[C@]12COC[C@H]1CN(C(=O)N1CCCC1)C2 is lower in cytotoxicity at 10 µM: 2.94% for the first, -109% for the second.

Going from COCc1ccc(C(=O)N2CCC(c3cc4ncc(C)nc4[nH]3)C2)cc1 (stereo unspecified) to Cc1ccc2oc(C(=O)N3CCCC(n4cccn4)C3)cc2n1 (stereo unspecified), the cytotoxicity at 10 µM rises from -25.6% to -3.89%.

Compared with Cc1csc(CCNC(=O)NC(C)Cn2cccn2)n1 (stereo unspecified), Cc1csc(CCCNc2ccc(S(N)(=O)=O)cc2C#N)n1 is lower in cytotoxicity at 10 µM: -18% for the first, -49% for the second.

Compared with CC(CN1CCOCC1)NC(=O)N(C)Cc1ccc(Cl)s1 (stereo unspecified), Cc1ccsc1CN(C)C(=O)c1ccc(N2CCOCC2)c(F)c1 is higher in cytotoxicity at 10 µM: 7.21% for the first, 11.1% for the second.

First: CC(c1cccc(S(N)(=O)=O)c1)N(C)CCOc1ccccc1 (stereo unspecified)
Second: Clc1ccccc1CNC(Cn1cncn1)c1ccccc1 (stereo unspecified)
The cytotoxicity at 10 µM of the first is lower: -3.83% for the first, -2.88% for the second.

First: OCCN(Cc1ccccc1)Cc1ccsc1
Second: Cn1c(=O)c2sccc2n(Cc2ccccc2)c1=O
The cytotoxicity at 10 µM of the first is lower: 4.7% for the first, 4.84% for the second.

Compared with Cc1noc(C)c1S(=O)(=O)N1C[C@@H](C(=O)O)[C@H](c2ccccn2)C1, Cc1noc(C)c1CC(=O)Nc1ccn(CC(N)=O)n1 is higher in cytotoxicity at 10 µM: -6.71% for the first, 9.86% for the second.

First: COCC(=O)N1CCCC1c1ccnc(Nc2cnccn2)n1 (stereo unspecified)
Second: COCCOc1ncccc1C(=O)N1CCCCC1c1nccs1 (stereo unspecified)
The cytotoxicity at 10 µM of the first is higher: -4.3% for the first, -11.5% for the second.

Going from CCCSc1ncc(-c2nccn2CCC(N)=O)cn1 to CN(C)Cc1cc(-c2nccn2CCn2cccn2)ccc1O, the cytotoxicity at 10 µM falls from -10.4% to -50.5%.

Compared with Cc1ccc(-c2ncc(CNc3cnccc3CO)s2)o1, COCCC(=O)NCCc1nc(N(C)C)ncc1-c1ccncc1 is higher in cytotoxicity at 10 µM: -10.9% for the first, 1.68% for the second.

Compared with Cc1oc(NC(=O)C(C)N2CCN(C(=O)C3CC3)CC2)c(C#N)c1C (stereo unspecified), CC(=O)N1CCCN(C(=O)NCCNc2ccccn2)CC1 is higher in cytotoxicity at 10 µM: -18.6% for the first, -4.07% for the second.

Going from c1cncc(CN2CCC3(COCCN(C4CCOCC4)C3)C2)c1 (stereo unspecified) to c1cnc2c(c1)cc(C1CCOCC1)n2CCN1CCOCC1, the cytotoxicity at 10 µM falls from 1.46% to 0.487%.

Going from Cc1ccc(C(=O)N2CC(c3cccnc3)C2)cc1N1CCNC1=O to Cc1ccc2nc(C(=O)N3CCNC(=O)C3c3cccc(F)c3)cn2c1 (stereo unspecified), the cytotoxicity at 10 µM falls from -4.57% to -5.66%.

Going from COc1ccc(CN(C(=O)C(C)SC)c2cnn(C)c2)c(OC)c1 (stereo unspecified) to COc1ccc(C(O)CN2CC(n3cc(C)cn3)C2)cc1 (stereo unspecified), the cytotoxicity at 10 µM rises from -3.88% to 4.52%.

Going from Cc1csc(-c2ccc(NC(=O)N3CCOCC3)cc2)n1 to O=C(c1cccc(NCCOc2ccc(F)cc2)c1)N1CCOCC1, the cytotoxicity at 10 µM rises from -9.2% to 7.43%.

Compared with O=C(Cc1ccccc1)N1CCC2(CCN2Cc2ccc(F)cc2)C1 (stereo unspecified), Cc1cc(CNC(=O)N2CCCN(Cc3ccccc3)CC2)no1 is lower in cytotoxicity at 10 µM: 2.17% for the first, -8.26% for the second.

First: CCN1C(=O)[C@H]2CN(CC(C)C)C[C@H]2C12CCN(C(=O)NC(C)C)CC2
Second: CCC1=N[C@@]2(CC[C@@H]3CN(S(=O)(=O)CC)C[C@@H]32)C(=O)N1CCOC
The cytotoxicity at 10 µM of the first is higher: 4.89% for the first, -0.211% for the second.

Going from CCCc1nn(Cc2csc(C(C)C)n2)c(=O)o1 to Cc1cc(CN2C[C@H]3CCC[C@@]3(COCc3csc(C)n3)C2)no1, the cytotoxicity at 10 µM rises from -47.7% to 11.6%.

Going from OCC1CCC2(CC1)CN(Cc1ccccn1)Cc1ccccc1O2 (stereo unspecified) to OC1(CNC2CCN(c3ccccn3)CC2)CCc2ccccc21 (stereo unspecified), the cytotoxicity at 10 µM falls from 5.35% to -3.48%.

First: CNc1nc2cn(-c3cccc(OC)c3)c(=O)c-2c[nH]1
Second: COc1cccc(-n2nnc(C(=O)N3CCCC(C)C3)c2C)c1 (stereo unspecified)
The cytotoxicity at 10 µM of the first is higher: 6.04% for the first, -5.33% for the second.

Going from COc1cc(CNCCn2ccnc2)cc2c1OCO2 to COc1ccccc1OCCNCCn1cccn1, the cytotoxicity at 10 µM falls from 5.17% to -4.53%.

Going from CCN(CCN1CCCCCC1)C(=O)COc1cccnc1 to O=C(CCn1c(C(F)(F)F)cc2cccnc21)N1CCCC1, the cytotoxicity at 10 µM falls from 12.6% to -21.5%.

Compared with COC(=O)c1sc(C(F)(F)F)cc1OC, Cc1cc(C(F)(F)F)nn1CC(C)C(=O)Nc1ccncc1 (stereo unspecified) is lower in cytotoxicity at 10 µM: 4.69% for the first, -2.13% for the second.

Going from COC(=O)c1ccccc1NC(=O)c1nc2ccccc2n(C)c1=O to COc1ccccc1NC(=O)Cn1c(=O)nc(N)c2cc(C)sc21, the cytotoxicity at 10 µM rises from -9.99% to 3.45%.

Compared with CCn1nc(C)c2nnn(CC(=O)Nc3cccc(C)c3)c(=O)c21, CCCc1nc(N2CCCCC2)c2c(n1)c(C)nn2CC is lower in cytotoxicity at 10 µM: 10.1% for the first, 7.46% for the second.

First: CC(C)Nc1nc(N2CCCC2)nc2c1CN(c1ncc(F)cn1)CC2
Second: Cn1cc(-c2cnc(N3CCOCC3)nc2)cc1C(=O)NC1CC1
The cytotoxicity at 10 µM of the first is higher: 13.5% for the first, -80.4% for the second.

Compared with CCc1nc(CC(=O)Nc2cnn(CC3CCCO3)c2)cs1 (stereo unspecified), Cc1ccc(C(=O)Nc2cc(F)ccc2OCC2CCCO2)cn1 (stereo unspecified) is higher in cytotoxicity at 10 µM: -3.11% for the first, 0.207% for the second.

First: O=C1CCC2(CCC(NC3CCOC3)CC2)N1Cc1ccccc1 (stereo unspecified)
Second: O=C(N1CCOCC1)N1CC[C@@](O)(c2ccccc2)[C@H]2CCCC[C@@H]21
The cytotoxicity at 10 µM of the first is lower: -5.54% for the first, -1.11% for the second.

Going from CCOCCOC(C)C(=O)NCc1cn2cc(Br)ccc2n1 (stereo unspecified) to NCc1cnn(-c2ccccc2C(=O)NCCCn2ccnc2)c1, the cytotoxicity at 10 µM rises from -6.83% to -3.01%.

Compared with CCN(CC)CC1CCN(Cc2ncc(C(C)(C)C)o2)CC1, Cc1nc(CN2CCC(N(C)Cc3nnc(C4CC4)n3C)C2)cs1 (stereo unspecified) is lower in cytotoxicity at 10 µM: -7.22% for the first, -10.7% for the second.

First: CC(C)N1CCCC1c1cc(CCO)[nH]n1 (stereo unspecified)
Second: CNCC(=O)N1CCCC1c1nc(C(C)C)no1 (stereo unspecified)
The cytotoxicity at 10 µM of the first is lower: 0.895% for the first, 0.983% for the second.

Compared with CC1(C)CC(n2cc3nc(N4CCCC4)[nH]cc-3c2=O)CC(C)(C)N1, Cc1cc(C(=O)N2CCCC(n3nc(C)cc3C)C2)on1 (stereo unspecified) is lower in cytotoxicity at 10 µM: 9.46% for the first, -7.69% for the second.

Going from N#Cc1ccc(OCCN2CCc3c(ncn3C3CC3)C2)cc1 to COc1ccc(-c2nc(CN3CCc4cnc(C)nc4C3)no2)cc1, the cytotoxicity at 10 µM falls from -0.318% to -7.1%.

Going from Cc1ncoc1C(=O)N1C[C@@H]2COC[C@]2(c2nnc(C3CC3)o2)C1 to CCS(=O)(=O)N1CCC(c2nnc(C3CC3)o2)CC1, the cytotoxicity at 10 µM falls from -2.08% to -10.7%.

Compared with Cc1nc(CN2CCCC(NCc3ccc4ccccc4c3)C2)no1 (stereo unspecified), CCC(=O)N1CCCC(C(=O)NCc2noc(Cc3ccccc3)n2)C1 (stereo unspecified) is lower in cytotoxicity at 10 µM: -0.375% for the first, -1.15% for the second.

O=C(c1ncccn1)N1C[C@H]2CCC[C@@]2(COCc2cccnc2)C1 and Cc1ncccc1OC1(C(=O)NCCc2ccccn2)CCNCC1 are the same in cytotoxicity at 10 µM: 1.83% for the first, 1.83% for the second.

First: OC[C@@H](O)CN(CCC(F)(F)F)c1ncc(Br)cn1
Second: Cc1cccnc1CNC(=O)N(CCCO)C1CCc2ccccc21 (stereo unspecified)
The cytotoxicity at 10 µM of the first is higher: -8.72% for the first, -11.4% for the second.

First: O=C(CSc1ccccn1)NCc1ccc2c(c1)CCC(=O)N2
Second: O=C(NCCN1CCCCCC1=O)Nc1cccnc1-n1cccn1
The cytotoxicity at 10 µM of the first is higher: 20% for the first, -1.73% for the second.

Going from Cc1nc(CN(C)C(=O)CN(C)C)nc2c1CCC(=O)N2CCC(C)C to Cc1nn(CC(C)C)c(N(C)C)c1CNCc1ccccc1CO, the cytotoxicity at 10 µM falls from -10.5% to -15.2%.

First: CN(CC(=O)N1CCCC1Cn1cccn1)Cc1ccccc1 (stereo unspecified)
Second: CC(C)CN1C[C@H](COCc2ccccc2)Oc2ncccc2C1=O
The cytotoxicity at 10 µM of the first is higher: -2.12% for the first, -57.4% for the second.

First: CC(=O)c1c(C)nn(S(=O)(=O)c2ccc(Cl)cc2)c1C
Second: CC(C)NC(=O)NC[C@H]1OC[C@@H](NCc2ccc(S(C)(=O)=O)cc2)[C@@H]1O
The cytotoxicity at 10 µM of the first is lower: -6.74% for the first, 6.7% for the second.

Going from Fc1cc(Cl)cnc1N1CCCC(c2nccn2CC2CC2)C1 (stereo unspecified) to COc1ccc(-c2nc(CN3CCCC(OC)C3)c(C)o2)c(F)c1 (stereo unspecified), the cytotoxicity at 10 µM falls from 4.8% to -37.8%.

Compared with COCCN(Cc1ccc(F)cc1Cl)C(=O)c1cccc[n+]1[O-], CN(CCCOc1ccc(F)cc1)Cc1nc2c(cnn2C)c(=O)[nH]1 is lower in cytotoxicity at 10 µM: 8.81% for the first, -4.62% for the second.

First: NC(=O)C1CN(C(=O)Nc2ccc(SC(F)(F)F)cc2)CCO1 (stereo unspecified)
Second: CC[C@@]1(O)CCN(C(=O)c2ccc(-n3cnnc3)cc2)C[C@H]1O
The cytotoxicity at 10 µM of the first is lower: -12.9% for the first, 3.86% for the second.

Going from Cc1ccc(-c2cc(C3CCNCC3)nc(C)n2)cc1 to O=c1cc(-c2cccnc2)nc(-c2ccc(CN3CC[C@H](O)C3)cc2)[nH]1, the cytotoxicity at 10 µM falls from 9.63% to 3.98%.

First: O=C(O)c1c(-c2cncnc2)ncc2c1CCN(Cc1cccnc1)C2
Second: c1cnc(N2CCN3C[C@H](Oc4cncnc4)C[C@H]3C2)nc1
The cytotoxicity at 10 µM of the first is higher: 10.6% for the first, 7.97% for the second.

Compared with CC(=O)c1cn(CC(=O)NC(C(=O)O)C(C)C)c2ccccc12 (stereo unspecified), O=C(NCCCO)c1cnc(-c2ccccc2)nc1O is lower in cytotoxicity at 10 µM: 0.415% for the first, -7.11% for the second.

Going from COc1cc2cc(C(=O)NC(C)C(=O)O)n(C)c2c(OC)c1OC (stereo unspecified) to COc1cc(C(=O)Nc2nc(C)no2)cc(Cl)c1OC, the cytotoxicity at 10 µM rises from -162% to -4.29%.

First: O=C(NCCCN1CCOCC1)c1ccn(COc2ccc(Br)cc2)n1
Second: O=C1CCC(=O)N1CCN1CCC(=Cc2ccccc2)CC1
The cytotoxicity at 10 µM of the first is lower: 5.39% for the first, 8.82% for the second.

Compared with OCCN1CC2(CCN(c3ccccc3)C2)C1, CN1CC2(CCCN(C(=O)Cc3cccc(O)c3)C2)OC1=O (stereo unspecified) is higher in cytotoxicity at 10 µM: 0.234% for the first, 4.61% for the second.

First: CC(=O)N1C[C@H](NC(=O)c2cscn2)[C@@H]2OCCC[C@@H]21
Second: Cc1nc(C)c(C(=O)N2C[C@@H](C(=O)O)[C@H](C3CC3)C2)s1
The cytotoxicity at 10 µM of the first is lower: 2.88% for the first, 7.53% for the second.

Going from Cc1nc2n(n1)CC(NCC(=O)NCCC1=CCCCC1)CC2 (stereo unspecified) to COc1cc(C)sc1C(=O)N1CCCC(n2nc(C)nc2C)C1 (stereo unspecified), the cytotoxicity at 10 µM falls from -9.36% to -13.6%.

First: CN(C(=O)C1CCOCC1)[C@@H]1CCC[C@@H](N2CCOCC2)[C@@H]1O
Second: O=C(CCc1nccs1)N1CCN(c2ncccn2)CC1
The cytotoxicity at 10 µM of the first is higher: 2.19% for the first, -0.313% for the second.

With COCCN1CC[C@]2(CN(Cc3ccccn3)C[C@H]2C)C1=O the cytotoxicity at 10 µM was 8.86%.
